Assay outcomes (PubChem)
In the library only some 2.5% were active in any assay of this set; here they are far more common.
JNK3 blocker: JNK3 kinase activity inhibitors, primary screen, biochemical, human, purified enzyme | Mitogen-activated protein kinase 10 (Homo sapiens), P53779 | HTS | inhibition, % at 8 µM | 60,000 tested, 0.61% active | AID 746, 2007; in the data active means inhibition above about 17%;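 further: 0% = DMSO and 100% = reference inhibitor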
Target sequence (P53779 whole entry, looked up): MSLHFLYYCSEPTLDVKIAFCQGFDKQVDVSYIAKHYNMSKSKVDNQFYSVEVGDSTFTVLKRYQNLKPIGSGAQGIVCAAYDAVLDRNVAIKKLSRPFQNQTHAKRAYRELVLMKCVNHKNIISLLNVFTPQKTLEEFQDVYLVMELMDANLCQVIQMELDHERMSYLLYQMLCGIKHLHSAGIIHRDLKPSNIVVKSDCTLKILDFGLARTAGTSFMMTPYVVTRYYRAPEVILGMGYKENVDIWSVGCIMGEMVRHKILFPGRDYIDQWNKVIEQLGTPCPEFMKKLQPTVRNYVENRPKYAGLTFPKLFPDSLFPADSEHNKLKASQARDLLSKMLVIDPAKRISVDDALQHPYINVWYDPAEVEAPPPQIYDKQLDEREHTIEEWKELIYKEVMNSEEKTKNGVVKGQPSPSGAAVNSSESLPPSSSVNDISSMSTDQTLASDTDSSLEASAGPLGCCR
PKA inh: inhibitors of human PKA kinase activity, primary screen, biochemical, ATP-depletion luminescence, Kemptide substrate. cAMP-dependent protein kinase catalytic subunit alpha (Homo sapiens), P17612. PKA Kemptide phosphorylation, Kinase-Glo ATP luminescence. inhibition, % at 6 µM. 65,000 tested, 0.1% active;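 active means inhibition above the screen-wide mean inhibition plus 3 SD, cut at about 21% in these data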
SF1 activator: activators of human SF-1, primary screen, cell-based, CHO-K1, Gal4-SF-1 LBD, luciferase luminescence; CHO-K1 Gal4-SF-1 LBD luciferase reporter; % increase over DMSO SF-1-specific signal; activation, % at 10 µM; 65,000 tested, 1.9% active; AID 522, 2006;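 active means activation above the mean activation of all tested compounds plus 3 SD, cut at about 50% in these data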
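Compound – one dose, 10 µM compound, 1% DMSO · Test system – transient Gal4-SF-1 LBD reporter, CHO-K1 · Input – 4,000 cells in each well · Read-out basis – percent activation relative to DMSO median and mock-transfected background · Replicates – single measurement per compound · Technique – steady-glow luciferase luminescence, read after 15 min reagent incubation · Timing – 20 h compound treatment, 37 °C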
RORA act: activators of orphan receptor RORA, primary screen, cell-based, luminescence; CHO-K1 Gal4-RORA LBD luciferase reporter; percent increase over mock-subtracted basal signal; activation, % at 10 µM; 65,000 tested, 1.5% active;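 active means activation above the mean of all tested compounds plus 3 SD, cut at about 49% in these data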;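 further: 0% = DMSO-treated RORA cells and 100% = added signal equal to DMSO minus mock-transfected cells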
ROCK2 blocker: inhibitors of human ROCK2 kinase, primary screen, biochemical, high-throughput, luminescence. Rho-associated protein kinase 2 (Homo sapiens), O75116. purified ROCK2, Kinase-Glo ATP depletion luminescence. inhibition, % at 6 µM. 60,000 tested, 0.35% active. AID 604, 2007;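 active means inhibition above the screen-wide mean inhibition plus 3 SD, cut at about 18% in these data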;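 further: plate controls were DMSO wells for no effect and Y-27632 control wells after no-enzyme background subtraction for full effect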
MT1-MMP txn act: MT1-MMP promoter reporter activation – cell-based, luciferase luminescence, primary screen | HT1080 MT1-MMP promoter luciferase reporter, overnight; active compounds read high | activation factor at 10 µM | 86,000 tested, 0.16% active | AID 750, 2007;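 active means activation factor of at least 2 for MT1-MMP transcription at 10 µM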
The depositor's hits bear a star; x = not tested or not shown.

SMILES	JNK3 blocker	PKA inh	SF1 activator	RORA act	ROCK2 blocker	MT1-MMP txn act
COc1ccc(-c2nnc(SCc3ccccc3)n2N)cc1	-2.7	2.4	65.6*	39.0	0.5	1.8
O=c1c2[nH]c3cccc(Cl)c3c2ncn1Cc1ccncc1	22.4*	4.0	8.4	0.1	0.6	1
CCCC[C@H]1C[C@@H]1[C@@H]1N(P(=O)(c2ccccc2)c2ccccc2)C[C@@](O)(c2ccccc2)CC12CC2	x	x	x	x	x	1.1
Cc1ccccc1Cn1ccc(NC(=O)c2onc(C)c2Cl)n1	4.0	8.3	10.9	87.0*	-2.7	1.4
Cn1c(-c2ccccc2)cnc1SCc1nc2ccccc2c(=O)[nH]1	-0.8	-0.5	68.9*	29.4	4.2	0.9
NCC#CC(CCc1ccccc1)OCc1ccccc1 (stereo not given)	x	x	x	x	x	1.1
CCCNC(=O)c1noc2c1CCc1ccccc1-2	2.1	2.5	34.2	25.4	7.2	1.2
Cc1c(C(=O)Nc2cccc3cccnc23)oc2ccccc12	1.1	2.7	17.9	-1.9	3.1	1.6
Cc1nc(NC(=O)c2ccccc2)sc1-c1csc(NCc2ccccc2)n1	x	x	x	x	x	1.1
Cc1nc2ccc(NC(=O)Cc3cccs3)cc2s1	-0.7	10.0	79.6*	53.4*	7.0	1.4
CC(=NC1CCCCC1)C1=C(O)c2ccccc2C1=O	15.3	10.1	23.7	88.1*	4.4	1
O=C(Nc1ccc(N2CCOCC2)c(Cl)c1)C1CCCCC1	3.9	11.7	46.8	49.4*	7.1	1.4
Cc1c(C(=O)Nc2cnccn2)oc2ccccc12	-7.7	-4.4	56.0*	44.7	-1.7	1.2
N#Cc1ccc(C23CC4(C2)[C@H](CN(Cc2cccnc2)[C@@H]4c2ccccc2)C3c2ccc(C(F)(F)F)cc2)cc1 (stereo not given in full)	x	x	x	x	x	1.5
CCOC(=O)c1sc(NC(=O)c2ccc(Br)o2)cc1C	x	5.5	68.9*	69.2*	x	1.5
Fc1cccc(F)c1CSc1nc2ccccc2[nH]1	x	x	x	x	x	0.8
CCCC[C@@H]1C[C@H]1C(NC(=O)c1cccs1)c1ccccc1C(F)(F)F (stereo not given in full)	x	x	x	x	x	1.2
CCC(=O)Nc1cnc(NC(=O)c2cccc(F)c2)cc1C	x	0.1	31.6	35.7	x	1
NC(=O)c1ccc(-n2nnnc2SCc2ccc(F)cc2)cc1	0.6	8.4	0.1	-10.4	6.9	1
O=C(CSc1n[nH]c(-c2ccccc2)n1)c1ccc(O)c(O)c1	1.9	-2.1	-0.1	-1.9	-1.1	1.1
COC(=O)C1=C(CSc2nnnn2C)NC(=O)NC1c1cc(C)ccc1C (stereo not given)	-3.4	8.8	-3.0	-10.2	1.2	0.9
O=C(Nc1ccccn1)c1ccc(NC(=O)c2ccco2)cc1	12.6	-1.6	60.4*	70.7*	-0.8	1.2
CCN(C(=O)Cc1cccs1)c1nnc(-c2cccnc2)s1	-2.1	10.7	7.7	17.7	1.4	1.1
O=C(N[C@@H](Cc1ccccc1)C(=O)O)c1ccccc1	x	x	x	x	x	1.1
Cc1sc(NC(=O)c2ccc(Cl)s2)c(C(N)=O)c1C	4.1	2.8	100.9*	65.5*	1.8	2.2*
SMILES	JNK3 blocker	PKA inh	SF1 activator	RORA act	ROCK2 blocker	MT1-MMP txn act
CC[Si](CC)(CC)c1c2c(nc3ccc(OC)cc13)-c1cccc(=O)n1C2	x	x	x	x	x	1
C=CCn1c2ccccc2c2nnc(SCC(=O)OCN3C(=O)c4ccccc4C3=O)nc21	x	x	x	x	x	1.1
COc1ccc(-n2ncc3c(Nc4cccc(C)c4)ncnc32)cc1	-4.7	3.7	80.0*	29.9	5.9	1.2
O=C(CN(c1ccc(F)cc1)S(=O)(=O)c1ccc2c(c1)OCCO2)NCc1ccccn1	4.6	4.7	-0.7	2.9	1.5	1.2
CCN(CC)c1ccc(C(=O)Nc2cccc(F)c2)cc1	-4.6	3.1	54.3*	41.8	1.6	0.6
O=C1N(CCCCN2C(=O)C3(OCCO3)c3ccccc32)c2ccccc2C12OCCO2	-6.5	5.7	3.7	3.3	-0.1	1.3
COCC(C)NC(=O)c1cc(-c2cccc(OC)c2)on1 (stereo not given)	5.5	0.8	70.8*	34.1	-1.1	1.5
Cc1ccc2nc(-c3cccc(S(=O)(=O)N(C)C)c3)cn2c1	-3.5	2.8	51.5*	56.4*	5.2	1.5
CCCCNC(=O)c1cc2c(-c3ccc(Cl)cc3)nn(C)c2s1	-6.7	8.1	11.2	-14.2	0.7	1.3
CC(=O)c1cccc2c(O)c(C3=Nc4ccccc4C3=O)[nH]c12	x	x	x	x	x	2.3*
Cc1c(C(=O)NCc2cccnc2)sc2nc(-c3ccccc3)cn12	0.1	6.8	33.3	53.5*	4.9	x
CCCc1nc(Nc2nc3ccccc3o2)nc(C)c1C(=O)OCC	2.5	-5.7	80.7*	49.2*	0.1	0.7
COc1ccc(-c2nc(SC)n(C(=O)c3ccco3)n2)cc1	5.5	3.8	58.0*	30.0	3.8	1.4
O=C(CSc1nnc(-c2cccs2)o1)c1cccs1	4.3	5.0	97.6*	27.0	1.9	1.9
COC(=O)[C@@]1(Cc2ccccc2)[C@H]2c3cc(C(=O)N4CCCC4)n(CCO)c3C[C@H]2CN1C(=O)c1ccccc1	x	x	x	x	x	1.2
CN(c1ccccc1)c1nc2ccsc2c(=O)s1	x	4.6	50.2*	32.1	x	1.4
COc1ccccc1CN(Cc1cc2cc(C)ccc2[nH]c1=O)Cc1nnnn1CC1CCCO1 (stereo not given)	-0.7	7.8	13.7	14.4	3.0	1
O=C(NCC1COc2ccccc2O1)c1ccc(Cl)cc1 (stereo not given)	3.4	11.0	59.5*	32.3	4.8	1.3
c1ccc(-c2c3ccccc3nc3[nH]c4ccccc4c23)cc1	x	x	x	x	x	1.1
CC(=O)Cc1nsc(Nc2ccccc2)n1	x	x	x	x	x	1.2
c1ccc(-c2cnnc(N3CCCCC3)n2)cc1	x	-0.4	14.5	58.0*	x	1.3
COCCNC(=O)c1cc(-c2cccc(OC)c2)on1	-1.8	-6.5	40.1	16.8	-5.7	1.3
CCc1ccc(C2(O)CC(C(F)(F)F)=NN2C(=O)Cc2ccc([N+](=O)[O-])cc2)cc1 (stereo not given)	x	x	x	x	x	2*
CCc1nnc2c3cnn(-c4ccc(C)c(C)c4)c3ncn12	x	-0.3	57.6*	56.9*	x	x
C=CCn1c(C)cc(C(=O)COc2nncc3ccccc23)c1C	x	5.6	38.9	79.6*	x	1.2
O=C(Nc1ccccc1C(=O)O)c1ccc2ccccc2n1	8.5	12.8	80.1*	45.0	5.1	1.2
